Activity and EC50 data for eight compounds are collected here from ChEMBL document CHEMBL1151799, “Trace amine-associated receptor 1 (TAAR1) is activated by amiodarone metabolites” (Bioorg Med Chem Lett, 2008).

Each structure is given as a SMILES string. pEC50: −log10 of the molar value. The source made the active and inactive calls. The rule behind the calls is not given here.

Holding throughout (assay type): functional, cell-based
For experiment [1], the target named is Trace amine-associated receptor 1 (Rattus norvegicus) (UniProt Q923Y9). Kind of experiment: Agonist activity at rat TAAR1 expressed in HEK293 cells assessed as intracellular cAMP level at <=10 uM after 1 hr. In outline:
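HEK293 cells stably transfected with rTAAR1 (empty pcDNA3 vector cells as control) were harvested in Krebs-Ringer-Hepes buffer (KRH), then incubated in KRH with 133 µM IBMX plus test compound, forskolin (10 µM) or vehicle (DMSO) for 1 h at 37 °C. Intracellular cAMP was read. Tested at 10 µM or below. At least three separate experiments, each in triplicate.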
A general note: Changes in cAMP serve as a functional read-out for many G protein-coupled receptors.

In experiment [2] the target is Trace amine-associated receptor 1 (Rattus norvegicus, UniProt Q923Y9). Nature of the experiment: Agonist activity at rat TAAR1 expressed in HEK293 cells assessed as intracellular cAMP level. In outline:
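HEK293 cells stably transfected with rat TAAR1, with empty pcDNA3 vector cells as control, were harvested in Krebs-Ringer-Hepes buffer. They were incubated in the same buffer with 133 µM IBMX plus test compound, 10 µM forskolin or DMSO vehicle for 1 h at 37 °C. Results are mean ± SEM of at least three separate experiments, each run in triplicate.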

Experiment [3] concerns the target Trace amine-associated receptor 1 (Rattus norvegicus) (UniProt Q923Y9). Kind of experiment: Antagonist activity at rat TAAR1 expressed in HEK293 cells assessed as intracellular cAMP level at 10 uM after 1 hr. In outline:
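Stably rTAAR1-transfected HEK293 cells were harvested in Krebs-Ringer-Hepes buffer and incubated in it with 133 µM IBMX, 1 h at 37 °C. Test compound at 10 µM was given in competition with the agonist T1AM at 33 nM. Intracellular cAMP was read. At least three separate experiments, each in triplicate.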

Trace amine-associated receptor 1 (Rattus norvegicus), sequence (Q923Y9 whole entry, the tested form may be a part): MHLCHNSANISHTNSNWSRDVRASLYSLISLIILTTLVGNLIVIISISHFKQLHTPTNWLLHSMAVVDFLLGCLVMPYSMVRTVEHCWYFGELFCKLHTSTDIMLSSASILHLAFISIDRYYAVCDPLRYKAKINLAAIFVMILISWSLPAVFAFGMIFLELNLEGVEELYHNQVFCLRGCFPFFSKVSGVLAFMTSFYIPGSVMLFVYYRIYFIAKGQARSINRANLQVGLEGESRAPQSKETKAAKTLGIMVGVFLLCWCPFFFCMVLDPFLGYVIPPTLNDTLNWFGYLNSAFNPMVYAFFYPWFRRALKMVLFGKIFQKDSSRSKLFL
Trace amine-associated receptor 1, sequence (Q923Y9 whole entry): as the sequence (Q923Y9 whole entry, the tested form may be a part) above

Turning to `CCCCc1oc2ccccc2c1C(=O)c1cc(I)c(OCCN)c(I)c1`, the result in experiment [1] was Active. The negative-log EC50 (pEC50) (in general, the EC50 on a negative log10 scale, so that one unit is a factor of ten) in experiment [2] was 6.00.

As to `CCCCc1oc2ccccc2c1C(=O)c1ccc(OCCN)cc1`, the result in experiment [1] was Active.

As for `CCCCc1oc2ccccc2c1C(=O)c1cc(I)c(OCCNCC)c(I)c1`, the result in experiment [3] was inactive.

For `CCCCc1oc2ccccc2c1C(=O)c1ccc(OCCN)c(I)c1`, the result in experiment [1] was Active.

Consider `CCCCc1oc2ccccc2c1C(=O)c1ccc(OCCNCC)c(I)c1`, for which the outcome in experiment [3] was inactive.

Consider `CCCCc1oc2ccccc2c1C(=O)c1ccc(OCCN(CC)CC)c(I)c1`, for which the outcome in experiment [3] was inactive.

As to `CCCCc1oc2ccccc2c1C(=O)c1ccc(OCCNCC)cc1`, the result in experiment [1] was Active.

`CCCCc1oc2ccccc2c1C(=O)c1ccc(OCCN(CC)CC)cc1`: the result in experiment [3] was inactive.
